In article PMC8603004 (EFSA Journal, 2021):
Several values for one entry are separate records, joined by “and”; a condition that tells them apart may be missing. Identical values can stand only once.

Legend:
[1] = First in vivo toxicokinetic study; design: species or system male Wistar rats; conditions: after 500 mg/kg bw 14C‐3‐NOP
Outline: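 Male Wistar rats received a single oral dose of 500 mg/kg bw 14C-labelled test compound under OECD TG 417 and were killed 48 h post-dose. Total radioactivity was measured in plasma, excreta and selected organs and tissues. Tissue levels were expressed as μg test-compound-eq/g and recovery as % of applied dose.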

[2] = Second in vivo toxicokinetic study, metabolic profile in gut and plasma; design: species or system male Wistar rats; conditions: urine 0 to 2 h of one animal, after 500 mg/kg bw 14C‐3‐NOP
Outline: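 Single oral dose of 500 mg/kg bw 14C-labelled test compound to male Wistar rats. One animal per time point was killed at 1, 2 and 3 h post-dose and blood was collected. Stomach, small intestine, caecum and colon contents were removed for total radioactivity. Metabolites were characterised by NMR and/or LC/MS.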

[3] = ADME of 14C‐3‐NOP following single or multiple oral administration; assay type: in vivo, rat; conditions: 500 mg/kg 14C‐3‐NOP, 1 h
[4] = tested on: testes and epididymides; Sertoli cells; assay: Mechanistic toxicity studies; design: species or system rats, dogs and non‐human primates
[5] = ADME in a lactating goat; assay type: in vivo
[6] = Second goat experiment, pre‐dosed 5 days; assay type: in vivo, lactating goat
[7] = ADME in four lactating cows; assay type: in vivo
[8] = Feeding study 1 in beef cattle, NOPA in plasma; assay type: in vivo; conditions: bovine, oral, 284 mg/kg
[9] = Tolerance study in dairy cows; assay type: in vivo; conditions: female, Holstein Friesian, cattle, liver, kidney, muscle, fat, oral
[10] = tested on: Holstein Friesian dairy cows; assay: Tolerance study in dairy cows; assay type: in vivo
[11] = tested on: Salmonella Typhimurium strains TA1535, TA1537, TA98, TA100, and Escherichia coli strain WP2 uvrA; assay: Bacterial reverse mutation assay of NOPA; assay type: cell-based; conditions: strains TA1535 and TA100, presence and absence of S9 mix, up to 5,000 μg/plate
Outline: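 Plate-incorporation reverse mutation test on the metabolite in S. Typhimurium TA1535, TA1537, TA98 and TA100 and E. coli WP2 uvrA, with and without liver microsomal activation. Concentrations were 3, 10, 33, 100, 333, 1,000, 2,500 and 5,000 μg/plate. Each concentration and each control was plated in triplicate, and positive and negative controls were included.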

[12] = tested on: whole blood human lymphocytes; assay: In vitro micronucleus test of NOPA; assay type: cell-based; conditions: 229 to 1,321 μg/mL, with and without metabolic activation
Outline: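 GLP micronucleus test (OECD TG 487) on the metabolite (purity 98.4%) in human whole-blood lymphocytes. Three concentrations from 229 to 1,321 μg/mL (top about 10 mmol/L) were analysed. Treatments were a short exposure (4 + 20 h recovery) with and without metabolic activation, and a continuous treatment without activation. Micronuclei were scored.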

[13] = tested on: peripheral blood reticulocytes; assay: In vivo micronucleus assay of NOPA in peripheral blood reticulocytes; design: species or system Fischer 344 Big Blue rats; conditions: days 4 and 29
Outline: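 Fischer 344 Big Blue rats, six per sex per group, were given the metabolite by oral gavage once daily for 28 days at 10 mL/kg in phosphate-buffered saline, pH 7.4. Males received 0, 150, 300 or 600 mg/kg bw/day and females 0, 250, 500 or 1,000 mg/kg bw/day. Peripheral blood was sampled on days 4 and 29, and micronucleated reticulocytes were counted by flow cytometry. Kit positive-control samples were run; there was no concurrent positive group.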

[14] = 28‐day oral gavage study with toxicokinetic evaluation of NOPA; assay type: in vivo, CByB6F1 Hybrid mice; conditions: CByB6F1 Hybrid, mouse, plasma, oral, 700 mg/kg
[15] = tested on: CByB6F1 Hybrid mice; assay: as above; assay type: in vivo; conditions: both sexes
[16] = Consumer exposure calculation to NOPA

For `O=C(O)CCO` [3‐HPA, 3‐hydroxy‐propionic acid], the “Urinary metabolite, share of the dose administered” value [1] was 7.2%, the “Urinary metabolite, share of the urine radioactivity” value [1] was 47.5% and the “Urinary metabolite, share of the urine radioactivity” value [2] was 58%. The Metabolite in epididymis [3] was 60 % TRR, the Metabolite in testes [3] was 84 % TRR and the “Metabolite in the small intestine” value ([3]; females) was 46.5 % of TRR. For the same compound, the “Metabolite in the small intestine” value ([3]; males) was 34.8 % of TRR and the Testicular/epididymal findings ([4]; 10 days after sc administration) was “absence of any testicular/epididymal abnormality”.
In the case of `O=C(O)CCO[N+](=O)[O-]` [NOPA, 3‐nitrooxypropionic acid], the “Urinary metabolite, share of the urine radioactivity” value [2] is reported as 20%, the “Nitrate esters in milk, not detectable (LOD)” value ([5]; milk collected 0–8 h post‐dose) is reported as < 0.82 mg 3‐NOP‐equivalent/kg and the “Nitrate esters in milk, not detectable (LOD)” value ([5]; milk collected 8–24 h post‐dose) is reported as < 0.43 mg 3‐NOP‐equivalent/kg. The “Nitrate esters in the aqueous phase of plasma, not detectable (LOD)” value ([6]; LOD ≤ 0.07) was < 0.07 mg/kg, the “Nitrate esters in the aqueous milk fraction, not detectable (LOD)” value ([6]; LOD ≤ 0.21) was < 0.21 mg/kg and the “Amount in urine, not detected above the LOQ” value ([7]; any urine sample) was ≤ 0.1 % of the dose. The “3‐NOP and NOPA in total excreta, worst‐case scenario” value ([7]; dairy cows) was ≤ 0.2%, the “Residue in milk, not found above the LOQ” value ([7]; in vivo) was < 8 μg 3‐NOP‐equivalents/kg and the “Residue in tissues, not found above the LOQ” value ([7]; in vivo) was < 21 μg 3‐NOP‐equivalents/kg. The concentration at 180 min [8] was 22.3 to 207 ng/mL, the concentration at 57 day [9] was < 5 ng/g and the “NOPA in milk, median of samples above 1 μg/kg” value ([10]; 80 mg 3‐NOP/kg feed DM) was 1.74 µg/kg. The “NOPA in milk, median of samples above 1 μg/kg” value ([10]; 100 mg 3‐NOP/kg feed DM, 7 cows) was 1.52 µg/kg, the “Gene mutations in bacteria” value [11] was “induced gene mutations by base pair substitutions” and the Frequency of micronuclei [12] was “No significant increase in the frequency of micronuclei”. The “Incidence of MN‐RETs” value [13] was “No significant increases in the incidence of MN‐RETs”, the half-life ([14]; female) was 42 to 72 min and the half-life ([14]; male) was 30 to 84 min. The “Time of rapid increase of NOPA plasma concentration” value [15] was < 1 h, the “Susceptibility of Sertoli cells from dogs” value ([4]; ex vivo/in vitro cultures of seminiferous tubuli) was “not susceptible” and the “Consumer exposure, maximum HRP” value ([16]; Adolescents) was 0.2260 μg/kg bw per day. For the same compound, the “Consumer exposure, maximum HRP” value ([16]; Adults) was 0.1293 μg/kg bw per day, the “Consumer exposure, maximum HRP” value ([16]; Elderly) was 0.1162 μg/kg bw per day and the “Consumer exposure, maximum HRP” value ([16]; Infants) was 0.4542 μg/kg bw per day. For the same compound, the “Consumer exposure, maximum HRP” value ([16]; Other children) was 0.6 μg/kg bw per day and 0.5952 μg/kg bw per day, the “Consumer exposure, maximum HRP” value ([16]; Toddlers) was 0.4674 μg/kg bw per day and the “Consumer exposure, maximum HRP” value ([16]; Very elderly) was 0.1266 μg/kg bw per day. For the same compound, the “Maximum HRP as share of the established ADI” value ([16]; other children, ADI 1 mg/kg bw per day) was 0.06%.
In the case of `O=C(O)C1OC(OCCCO[N+](=O)[O-])C(O)C(O)C1O` (stereo not shown) [glucuronide of 3‐NOP], the “Urinary metabolite, share of the urine radioactivity” value [2] is reported as 11%.
